Results from ChEMBL document CHEMBL1687774, “Furanyl-rhodanines are unattractive drug candidates for development as inhibitors of bacterial RNA polymerase” (Antimicrob Agents Chemother, 2010).
In brackets after ≈: the same amount, converted by molar mass.

Legend:
Bos taurus [1] = species on record: Bos taurus; assay: Inhibition of bovine Chymotrypsin at 100 uM
Summary of the method: (§1)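 Bovine chymotrypsin and porcine malate dehydrogenase specificity screens with compound at 100 μM; percent inhibition of enzyme activity.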

Escherichia coli [2] = assay: Antibacterial activity against Escherichia coli 1411 by microdilution method; assay type: functional
Summary of the method: (§2)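 MICs by broth microdilution in Mueller-Hinton broth following British Society for Antimicrobial Chemotherapy guidelines; where used, polymyxin B nonapeptide (4 μg/ml) was added together with the compound.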

[3] = Inhibition of Escherichia coli RNA polymerase using Kool NC-45 universal RNA polymerase template
Summary of the method: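 In vitro E. coli RNA polymerase assay using the Kool NC-45 universal RNA polymerase template; IC50 determined.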

Escherichia coli [4] = assay: Antibacterial activity against AcrAB-deficient Escherichia coli SM1411 by microdilution method; assay type: functional; summary of the method: as §2
Escherichia coli [5] = assay: Antibacterial activity against Escherichia coli 1411 by microdilution method in presence of 4 ug/ml PMBN; assay type: functional; summary of the method: as §2
Bacillus subtilis [6] = assay: Antibacterial activity against Bacillus subtilis 1S34 by microdilution method; assay type: functional; summary of the method: as §2
[7] = tested on: Staphylococcus epidermidis; assay: Antibacterial activity against Staphylococcus epidermidis ATCC 11047 by microdilution method; assay type: functional; summary of the method: as §2
Sus scrofa [8] = species on record: Sus scrofa; assay: Inhibition of pig Malate dehydrogenase at 100 uM; summary of the method: as §1
Staphylococcus aureus [9] = assay: Antibacterial activity against Staphylococcus aureus SH1000 by microdilution method; assay type: functional; summary of the method: as §2
Bos taurus [10] = species on record: Bos taurus; assay: Inhibition of bovine Chymotrypsin at 0.0472 uM
Sus scrofa [11] = species on record: Sus scrofa; assay: Inhibition of pig Malate dehydrogenase at 0.0472 uM
Bacillus subtilis [12] = assay: Inhibition of Protein biosynthesis in Bacillus subtilis 1S34 assessed as induction in biosensor yheI promoter-luciferase reporter signal relative to untreated control; assay type: functional
Summary of the method: (§3)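 B. subtilis biosensor strains carry stress-responsive promoter-reporter constructs (parent 1S34). Value is the maximum reporter signal induced, as a ratio to the signal in noninduced control cultures.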

Staphylococcus aureus [13] = assay: Induction of membrane integrity loss in Staphylococcus aureus SH1000 at 4 times MIC after 10 mins by BacLight assay; assay type: functional
Summary of the method: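 Membrane integrity measured by BacLight fluorescence after S. aureus SH1000 was exposed to 4× MIC of compound for 10 min; expressed relative to the drug-free control (100%).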

Bacillus subtilis [14] = assay: Inhibition of RNA biosynthesis in Bacillus subtilis 1S34 assessed as induction in biosensor yvgS promoter-luciferase reporter signal relative to untreated control; assay type: functional; summary of the method: as §3
Staphylococcus aureus [15] = assay: Induction of membrane potential loss in Staphylococcus aureus SH1000 at 4 times MIC after 10 mins by DIS3 fluorescence assay; assay type: functional
Summary of the method: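 Membrane potential measured with the fluorescent dye DiSc3(5) after S. aureus SH1000 was exposed to 4× MIC of compound for 10 min; expressed relative to the drug-free control (100%).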

Bacillus subtilis [16] = assay: Inhibition of Fatty acid biosynthesis in Bacillus subtilis 1S34 assessed as induction in biosensor fabHB promoter-luciferase reporter signal relative to untreated control; assay type: functional; summary of the method: as §3
Bacillus subtilis [17] = assay: Inhibition of Cell envelope biosynthesis in Bacillus subtilis 1S34 assessed as induction in biosensor ypuA promoter-luciferase reporter signal relative to untreated control; assay type: functional; summary of the method: as §3
Bacillus subtilis [18] = assay: Inhibition of DNA biosynthesis in Bacillus subtilis 1S34 assessed as induction in biosensor yorB promoter-luciferase reporter signal relative to untreated control; assay type: functional; summary of the method: as §3

Row | Compound | inhibition (Bos taurus [1]) [%] | MIC (Escherichia coli [2]) [µg/mL] | IC50 [3] [µM] | MIC (Escherichia coli [4]) [µg/mL] | MIC (Escherichia coli [5]) [µg/mL] | MIC (Bacillus subtilis [6]) [µg/mL] | MIC [7] [µg/mL] | inhibition (Sus scrofa [8]) [%] | MIC (Staphylococcus aureus [9]) [µg/mL] | inhibition (Bos taurus [10]) [%] | inhibition (Sus scrofa [11]) [%] | fold change (FC) (Bacillus subtilis [12]) | Activity (Staphylococcus aureus [13]) [%] | fold change (FC) (Bacillus subtilis [14]) | Activity (Staphylococcus aureus [15]) [%] | fold change (FC) (Bacillus subtilis [16]) | fold change (FC) (Bacillus subtilis [17]) | fold change (FC) (Bacillus subtilis [18])
1 | C=CCN1C(=O)/C(=C/c2ccc(-c3ccc(C(=O)O)cc3)o2)SC1=S | 67.4 | > 256 | 37.3 | > 256 | > 256 | > 256 | > 256 | 96.3 | > 256 | – | – | – | – | – | – | – | – | –
2 | O=C(O)CCCN1C(=O)/C(=C/c2ccc(-c3cccc(Cl)c3)o2)SC1=S | 96.7 | > 128 | 16.3 | > 128 | 16 | 1 (≈ 2.45 µM) | – | 88.1 | 4 (≈ 9.81 µM) | – | – | 1.2 | 27.3 | 1 | 43.1 | 0.9 | 1 | 1.1
3 | O=C1NC(=S)S/C1=C\c1ccc([N+](=O)[O-])o1 | 49.4 | 16 (≈ 62.4 µM) | 32.2 | 16 (≈ 62.4 µM) | 2 | 1 (≈ 3.9 µM) | – | 99.7 | 4 (≈ 15.6 µM) | – | – | 1.3 | 82.8 | 1.3 | 104.8 | 1.4 | 1 | 8

Compounds with a lower IC50 [3], results first:

Row | inhibition (Bos taurus [1]) [%] | MIC (Escherichia coli [2]) [µg/mL] | IC50 [3] [µM] | MIC (Escherichia coli [4]) [µg/mL] | MIC (Escherichia coli [5]) [µg/mL] | MIC (Bacillus subtilis [6]) [µg/mL] | MIC [7] [µg/mL] | inhibition (Sus scrofa [8]) [%] | MIC (Staphylococcus aureus [9]) [µg/mL] | inhibition (Bos taurus [10]) [%] | inhibition (Sus scrofa [11]) [%] | Compound | fold change (FC) (Bacillus subtilis [12]) | Activity (Staphylococcus aureus [13]) [%] | fold change (FC) (Bacillus subtilis [14]) | Activity (Staphylococcus aureus [15]) [%] | fold change (FC) (Bacillus subtilis [16]) | fold change (FC) (Bacillus subtilis [17]) | fold change (FC) (Bacillus subtilis [18])
4 | – | – | 0.0115 | – | – | – | – | – | – | 7.8 | 8.3 | CO[C@H]1/C=C/O[C@@]2(C)Oc3c(C)c(O)c4c(O)c(c(/C=N/N5CCN(C)CC5)c(O)c4c3C2=O)NC(=O)/C(C)=C\C=C\[C@H](C)[C@H](O)[C@@H](C)[C@@H](O)[C@@H](C)[C@H](OC(C)=O)[C@@H]1C [RIFAMPIN] | – | – | – | – | – | – | –
5 | – | – | 0.726 | – | – | – | – | – | – | – | – | C/C=C/C/C=C(\C)C(O)CC/C(C)=C/C=C(\C)C(=O)c1c(O)cc([C@H](C)CC/C=C/NC(=O)OC)oc1=O (some centres undefined) [CORALLOPYRONIN A] | – | – | – | – | – | – | –
6 | – | – | 0.0086 | – | – | – | – | – | – | – | – | CO[C@H]1/C=C/O[C@@]2(C)Oc3c(C)c(O)c4c(O)c(cc(O)c4c3C2=O)NC(=O)/C(C)=C\C=C\[C@H](C)[C@H](O)[C@@H](C)[C@@H](O)[C@@H](C)[C@H](OC(C)=O)[C@@H]1C [RIFAMYCIN] | – | – | – | – | – | – | –
